Laboratory results taken from ChEMBL document CHEMBL4043298, “Discovery of a Potent (4 R,5 S)-4-Fluoro-5-methylproline Sulfonamide Transient Receptor Potential Ankyrin 1 Antagonist and Its Methylene Phosphate Prodrug Guided by Molecular Modeling” (J Med Chem, 2018).
Values after ≈ are worked out from the molar mass of the structure shown.

Assays:
[1] = Clearance in rat liver microsomes; format: ADME, microsome
How it was run: (§1)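 Hepatic clearance predicted from human or rat liver microsome incubations.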

[2] = target: Transient receptor potential cation channel subfamily A member 1 (Homo sapiens, UniProt O75762); experiment: Inhibition of human TRPA1 expressed in HEK293 cells assessed as inhibition of cinnamaldehyde-induced Ca2+ influx preincubated for 20 mins followed by cinnamaldehyde induction by FLIPR assay; format: cell-based
[3] = Clearance in human liver microsomes; format: ADME, microsome; how it was run: as §1
[4] = Lipophilicity, log D of the compound at pH 7.4; details: buffer
[5] = Kinetic solubility of the compound; format: physicochemical; details: read-out: Kinetic_solubility
[6] = Ratio of unbound Cmax in rat at 30 mg/kg, po to IC50 for rat TRPA1
How it was run: (§2)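 Rat oral dose of 30 or 100 mg/kg given as an amorphous suspension. Solid was dissolved in DMSO and precipitated into aqueous MCT, giving a final 15% DMSO/85% MCT. Plasma exposure measured over 0–24 h. The target multiple is unbound Cmax divided by the rat TRPA1 IC50.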

[7] = AUC (0 to 24 hrs) in rat at 1 mg/kg, po; format: ADME, organism-based; set-up: dose 1 mg/kg, time < 24 hr, route oral; details: in vivo
How it was run: (§3)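 Rat oral dose of 1 mg/kg in MCT vehicle (0.5% methylcellulose with 0.2% Tween 80 in water). Parent plasma exposure measured over 0–24 h. The target multiple is unbound Cmax divided by the rat TRPA1 IC50.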

[8] = target: Transient receptor potential cation channel subfamily M member 8 (Homo sapiens, UniProt Q7Z2W7); experiment: Inhibition of human TRPM8
hERG (KCNH2) = hERG (KCNH2) (Homo sapiens, UniProt Q12809); experiment: Inhibition of human ERG at 10 uM by patch clamp assay relative to control
How it was run: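 hERG potassium channel inhibition measured by automated patch clamp at a single concentration of 10 μM.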

[9] = target: Transient receptor potential cation channel subfamily A member 1 (Rattus norvegicus, UniProt Q6RI86); experiment: Inhibition of rat TRPA1 expressed in HEK293 cells assessed as inhibition of cinnamaldehyde-induced Ca2+ influx preincubated for 20 mins followed by cinnamaldehyde induction by FLIPR assay; format: cell-based
Rattus norvegicus [10] = experiment: Half life in rat at 1 mg/kg, iv; format: ADME, organism-based; details: in vivo
[11] = Oral bioavailability in rat at 1 mg/kg; format: ADME, organism-based; details: in vivo
[12] = Protein binding in human plasma; format: ADME, cell-free; details: read-out: PPB (converted)
[13] = AUC (0 to 24 hrs) in rat at 30 mg/kg, po; format: ADME, organism-based; set-up: dose 30 mg/kg, time < 24 hr, route oral; details: in vivo; how it was run: as §2
Rattus norvegicus [14] = experiment: Volume of distribution at steady state in rat at 1 mg/kg, iv; format: ADME, organism-based; details: in vivo
[15] = Ratio of unbound Cmax in rat at 100 mg/kg, po to IC50 for rat TRPA1; how it was run: as §2
[16] = Ratio of unbound Cmax in rat at 1 mg/kg, po to IC50 for rat TRPA1; how it was run: as §3
[17] = AUC (0 to 24 hrs) in rat at 100 mg/kg, po; format: ADME, organism-based; set-up: dose 100 mg/kg, time < 24 hr, route oral; details: in vivo; how it was run: as §2
[18] = Permeability across apical to basolateral side in MDCK cells; format: ADME, cell-based, Canis lupus familiaris; details: dog, read-out: permeability
[19] = Protein binding in rat plasma; format: ADME, cell-free; details: read-out: PPB (converted)
[20] = Cmax in rat at 100 mg/kg, po; format: ADME, organism-based; set-up: dose 100 mg/kg, route oral; details: in vivo; how it was run: as §2
[21] = Cmax in rat at 1 mg/kg, po; format: ADME, organism-based; set-up: dose 1 mg/kg, route oral; details: in vivo; how it was run: as §3
[22] = Cmax in rat at 30 mg/kg, po; format: ADME, organism-based; set-up: dose 30 mg/kg, route oral; details: in vivo; how it was run: as §2
[23] = target: Transient receptor potential cation channel subfamily V member 1 (Homo sapiens, UniProt Q8NER1); experiment: Inhibition of human TRPV1
Sequence of Transient receptor potential cation channel subfamily V member 1 (Q8NER1 whole entry): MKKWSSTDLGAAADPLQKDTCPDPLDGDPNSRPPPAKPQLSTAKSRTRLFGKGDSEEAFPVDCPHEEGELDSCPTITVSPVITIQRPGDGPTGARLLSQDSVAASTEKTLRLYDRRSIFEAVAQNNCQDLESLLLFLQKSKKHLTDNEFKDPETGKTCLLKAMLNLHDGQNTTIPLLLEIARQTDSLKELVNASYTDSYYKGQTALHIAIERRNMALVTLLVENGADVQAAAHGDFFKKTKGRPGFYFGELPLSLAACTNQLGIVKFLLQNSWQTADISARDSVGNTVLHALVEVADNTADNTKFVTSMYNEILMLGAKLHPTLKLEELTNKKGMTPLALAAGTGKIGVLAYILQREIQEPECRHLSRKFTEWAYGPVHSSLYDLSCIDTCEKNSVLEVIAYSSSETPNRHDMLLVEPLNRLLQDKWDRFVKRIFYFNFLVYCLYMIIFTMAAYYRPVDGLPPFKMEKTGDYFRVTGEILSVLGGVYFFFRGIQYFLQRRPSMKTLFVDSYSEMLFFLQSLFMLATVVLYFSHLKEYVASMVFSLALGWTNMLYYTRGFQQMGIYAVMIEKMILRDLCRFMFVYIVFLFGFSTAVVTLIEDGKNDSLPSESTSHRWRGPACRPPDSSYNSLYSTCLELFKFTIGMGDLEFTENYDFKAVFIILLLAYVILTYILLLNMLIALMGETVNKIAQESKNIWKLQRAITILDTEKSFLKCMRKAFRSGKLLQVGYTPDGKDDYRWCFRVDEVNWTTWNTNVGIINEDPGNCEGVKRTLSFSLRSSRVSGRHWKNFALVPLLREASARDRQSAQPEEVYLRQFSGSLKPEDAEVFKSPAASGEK

Sequence of Transient receptor potential cation channel subfamily A member 1 (Homo sapiens, UniProt O75762) (O75762 whole entry): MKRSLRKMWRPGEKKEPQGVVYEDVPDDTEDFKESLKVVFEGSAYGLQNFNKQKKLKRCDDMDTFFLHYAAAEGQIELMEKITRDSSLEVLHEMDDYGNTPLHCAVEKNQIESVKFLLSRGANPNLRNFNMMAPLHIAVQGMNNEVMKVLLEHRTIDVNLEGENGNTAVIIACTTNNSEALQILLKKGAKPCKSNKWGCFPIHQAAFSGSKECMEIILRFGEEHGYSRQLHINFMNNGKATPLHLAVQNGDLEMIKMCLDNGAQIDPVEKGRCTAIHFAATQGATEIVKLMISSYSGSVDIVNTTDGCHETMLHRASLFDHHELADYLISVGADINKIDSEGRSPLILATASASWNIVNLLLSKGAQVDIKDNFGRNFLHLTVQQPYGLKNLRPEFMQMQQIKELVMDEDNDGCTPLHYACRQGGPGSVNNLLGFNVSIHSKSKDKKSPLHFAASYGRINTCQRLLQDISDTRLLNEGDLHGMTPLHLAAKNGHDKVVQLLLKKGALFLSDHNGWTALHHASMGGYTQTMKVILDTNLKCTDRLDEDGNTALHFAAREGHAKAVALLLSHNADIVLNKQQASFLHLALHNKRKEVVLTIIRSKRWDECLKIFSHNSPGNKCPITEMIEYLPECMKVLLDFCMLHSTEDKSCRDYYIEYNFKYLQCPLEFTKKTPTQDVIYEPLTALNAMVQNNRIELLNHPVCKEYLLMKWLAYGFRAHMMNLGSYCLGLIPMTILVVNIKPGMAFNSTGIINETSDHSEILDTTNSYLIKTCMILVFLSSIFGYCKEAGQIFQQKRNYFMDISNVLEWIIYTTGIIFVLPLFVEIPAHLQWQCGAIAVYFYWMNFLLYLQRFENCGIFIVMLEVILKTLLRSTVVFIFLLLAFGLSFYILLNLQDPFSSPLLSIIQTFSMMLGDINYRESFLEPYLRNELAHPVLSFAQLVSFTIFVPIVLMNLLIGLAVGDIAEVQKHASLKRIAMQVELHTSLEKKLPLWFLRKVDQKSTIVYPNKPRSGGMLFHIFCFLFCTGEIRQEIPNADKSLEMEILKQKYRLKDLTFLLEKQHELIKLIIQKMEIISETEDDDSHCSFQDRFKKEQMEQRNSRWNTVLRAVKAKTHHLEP
Sequence of hERG (KCNH2) (Q12809 whole entry): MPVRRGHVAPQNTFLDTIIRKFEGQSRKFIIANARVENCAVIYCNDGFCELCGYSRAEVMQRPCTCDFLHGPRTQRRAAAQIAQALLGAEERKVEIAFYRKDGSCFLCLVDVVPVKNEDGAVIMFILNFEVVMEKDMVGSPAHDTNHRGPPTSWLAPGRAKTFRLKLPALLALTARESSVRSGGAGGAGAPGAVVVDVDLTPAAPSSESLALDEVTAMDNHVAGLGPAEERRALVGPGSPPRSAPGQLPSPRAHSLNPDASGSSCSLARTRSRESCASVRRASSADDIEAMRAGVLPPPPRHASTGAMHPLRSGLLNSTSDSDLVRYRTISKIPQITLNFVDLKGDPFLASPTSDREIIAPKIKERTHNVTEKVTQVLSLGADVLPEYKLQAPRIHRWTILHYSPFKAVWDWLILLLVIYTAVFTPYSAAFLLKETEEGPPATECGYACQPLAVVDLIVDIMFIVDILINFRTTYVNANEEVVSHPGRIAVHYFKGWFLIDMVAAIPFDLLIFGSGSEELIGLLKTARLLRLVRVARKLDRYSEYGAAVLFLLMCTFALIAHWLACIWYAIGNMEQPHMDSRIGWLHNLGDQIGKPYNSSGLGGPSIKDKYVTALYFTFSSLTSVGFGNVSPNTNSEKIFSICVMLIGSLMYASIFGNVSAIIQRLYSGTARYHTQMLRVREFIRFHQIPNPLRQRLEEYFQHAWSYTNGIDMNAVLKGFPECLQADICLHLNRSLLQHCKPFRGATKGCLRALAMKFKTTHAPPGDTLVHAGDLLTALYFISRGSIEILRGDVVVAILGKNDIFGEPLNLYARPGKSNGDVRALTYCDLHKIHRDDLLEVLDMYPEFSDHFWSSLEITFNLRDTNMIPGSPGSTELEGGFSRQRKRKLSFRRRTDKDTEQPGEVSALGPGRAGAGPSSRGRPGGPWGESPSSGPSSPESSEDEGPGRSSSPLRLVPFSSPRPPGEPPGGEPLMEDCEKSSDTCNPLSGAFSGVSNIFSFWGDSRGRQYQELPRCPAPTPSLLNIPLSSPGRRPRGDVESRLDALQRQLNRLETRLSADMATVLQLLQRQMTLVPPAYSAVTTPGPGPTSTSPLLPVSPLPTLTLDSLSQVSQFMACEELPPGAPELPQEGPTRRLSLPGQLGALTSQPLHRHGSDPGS
Sequence of Transient receptor potential cation channel subfamily A member 1 (Rattus norvegicus, UniProt Q6RI86) (Q6RI86 whole entry): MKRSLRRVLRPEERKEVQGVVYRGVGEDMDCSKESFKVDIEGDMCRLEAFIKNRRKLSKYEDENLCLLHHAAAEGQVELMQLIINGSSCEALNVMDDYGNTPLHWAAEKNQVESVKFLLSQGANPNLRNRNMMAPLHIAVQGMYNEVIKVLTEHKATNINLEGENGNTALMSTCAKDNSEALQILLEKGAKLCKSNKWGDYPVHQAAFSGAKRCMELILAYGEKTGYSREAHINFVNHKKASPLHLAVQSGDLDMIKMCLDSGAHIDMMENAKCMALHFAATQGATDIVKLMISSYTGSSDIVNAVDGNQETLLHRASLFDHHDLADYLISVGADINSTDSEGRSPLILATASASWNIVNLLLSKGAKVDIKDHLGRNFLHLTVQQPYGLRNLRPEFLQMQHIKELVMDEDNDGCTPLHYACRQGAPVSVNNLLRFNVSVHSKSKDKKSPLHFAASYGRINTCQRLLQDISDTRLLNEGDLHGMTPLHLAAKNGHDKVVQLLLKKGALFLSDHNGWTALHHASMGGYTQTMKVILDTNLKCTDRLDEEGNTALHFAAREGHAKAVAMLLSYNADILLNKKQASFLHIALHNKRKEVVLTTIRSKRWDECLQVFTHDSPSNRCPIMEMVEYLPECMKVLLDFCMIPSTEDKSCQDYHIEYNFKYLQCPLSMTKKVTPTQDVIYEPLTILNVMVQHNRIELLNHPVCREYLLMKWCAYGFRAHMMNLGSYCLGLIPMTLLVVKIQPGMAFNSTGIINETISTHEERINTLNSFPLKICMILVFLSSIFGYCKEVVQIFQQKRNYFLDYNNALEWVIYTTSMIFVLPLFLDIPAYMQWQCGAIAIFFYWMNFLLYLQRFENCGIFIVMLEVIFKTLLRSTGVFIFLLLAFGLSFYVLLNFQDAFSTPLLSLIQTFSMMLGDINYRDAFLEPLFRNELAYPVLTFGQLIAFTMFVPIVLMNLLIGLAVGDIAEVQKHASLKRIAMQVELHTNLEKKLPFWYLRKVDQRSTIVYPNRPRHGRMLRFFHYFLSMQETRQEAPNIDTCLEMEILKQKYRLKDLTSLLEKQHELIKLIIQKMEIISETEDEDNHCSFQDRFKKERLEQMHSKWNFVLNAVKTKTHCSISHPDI

CLhep predicted [1] | IC50 [2] | CLhep predicted [3] | logD [4] | solubility kinetic [5] | Structure (SMILES) | also measured
27 mL/min/kg | 1500 nM | 10 mL/min/kg | 2.4 | – | O=C(NCc1cc(-c2ccc(C(F)(F)F)nc2)ncn1)[C@@H]1CCN1S(=O)(=O)c1ccc(F)cc1 | –
36 mL/min/kg | 328 nM | 14 mL/min/kg | 2.5 | 8 µM (≈ 4.62 µg/mL) | C[C@H]1[C@H](F)C[C@@H](C(=O)NCc2c(F)cnc(-c3cnc(C(F)(F)F)nc3)c2F)N1S(=O)(=O)c1ccc(F)cc1 | –
21 mL/min/kg | 13 nM | 15 mL/min/kg | 2.5 | 8 µM (≈ 4.61 µg/mL) | C[C@H]1[C@H](F)C[C@@H](C(=O)NCc2cc(-c3cnc(C(F)(F)F)nc3)c(Cl)cn2)N1S(=O)(=O)c1ccc(F)cc1 | –
16 mL/min/kg | 10 nM | 9 mL/min/kg | – | 14 µM (≈ 7.93 µg/mL) | C[C@H]1[C@H](F)C[C@@H](C(=O)NCc2cc(-c3cnc(C(F)(F)F)nc3)ncc2C#N)N1S(=O)(=O)c1ccc(F)cc1 | –
18 mL/min/kg | – | 14 mL/min/kg | 2.3 | 18 µM (≈ 9.76 µg/mL) | C[C@H]1[C@H](F)C[C@@H](C(=O)NCc2cc(-c3cnc(C(F)(F)F)cn3)ncn2)N1S(=O)(=O)c1ccc(F)cc1 | –
46 mL/min/kg | 2300 nM | 18 mL/min/kg | 3.4 | – | O=C(NCc1cc(-c2ccc(C(F)(F)F)nc2)ncn1)[C@@H]1CCCCN1S(=O)(=O)c1ccc(F)cc1 | –
18 mL/min/kg | 33 nM | 13 mL/min/kg | 2.6 | 84 µM (≈ 47 µg/mL) | C[C@H]1[C@H](F)C[C@@H](C(=O)NCc2cc(-c3cnc(C(F)(F)F)nc3)c(F)cn2)N1S(=O)(=O)c1ccc(F)cc1 | –
17 mL/min/kg | 8 nM | 10 mL/min/kg | 2.6 | < 1 µM | C[C@H]1[C@H](F)C[C@@H](C(=O)NCc2cc(-c3cnc(C(F)(F)F)nc3)ncc2F)N1S(=O)(=O)c1ccc(F)cc1 | Ratio [6]: 1.81; AUC(0-t) at 24 h [7]: 0.56 µM·h; IC50 [8]: > 20000 nM; inhibition at 10 µM (hERG (KCNH2)): 14.3%; IC50 [9]: 36 nM; t1/2 (Rattus norvegicus [10]): 7.5 h; bioavailability [11]: 12%; fraction unbound [12]: 0.02; AUC(0-t) at 24 h [13]: 32.8 µM·h; Vdss (Rattus norvegicus [14]): 7.5 L/kg; Ratio [15]: 1.95; Ratio [16]: 0.02; AUC(0-t) at 24 h [17]: 39.6 µM·h; Papp A→B [18]: 11.2 ×10⁻⁶ cm/s; fraction unbound [19]: 0.028; Cmax [20]: 2510 nM; Cmax [21]: 30 nM; Cmax [22]: 2330 nM; IC50 [23]: > 20000 nM
25 mL/min/kg | – | 12 mL/min/kg | 3 | < 1 µM | C[C@H]1[C@H](F)C[C@@H](C(=O)NCc2ccnc(-c3cnc(C(F)(F)F)nc3)c2)N1S(=O)(=O)c1ccc(F)cc1 | –
18 mL/min/kg | 64 nM | 11 mL/min/kg | 2.5 | 53 µM (≈ 28.8 µg/mL) | C[C@H]1[C@H](F)C[C@@H](C(=O)NCc2cc(-c3cnc(C(F)(F)F)nc3)ncn2)N1S(=O)(=O)c1ccc(F)cc1 | –
19 mL/min/kg | 179 nM | 10 mL/min/kg | 2.7 | 2 µM (≈ 1.08 µg/mL) | C[C@H]1[C@H](F)C[C@@H](C(=O)NCc2cc(-c3ccc(C(F)(F)F)nc3)ncn2)N1S(=O)(=O)c1ccc(F)cc1 | –
43 mL/min/kg | 154 nM | 16 mL/min/kg | 2.7 | – | O=C(NCc1cc(-c2ccc(C(F)(F)F)nc2)ncn1)[C@@H]1CCCN1S(=O)(=O)c1ccc(F)cc1 | –
20 mL/min/kg | 5 nM | 11 mL/min/kg | – | < 1 µM | C[C@H]1[C@H](F)C[C@@H](C(=O)NCc2cc(-c3cnc(C(F)(F)F)nc3)ncc2Cl)N1S(=O)(=O)c1ccc(F)cc1 | –
30 mL/min/kg | 239 nM | 19 mL/min/kg | 4.3 | – | C[C@@H]1CC[C@@H](C(=O)NCc2cc(-c3ccc(C(F)(F)F)nc3)ncn2)N1S(=O)(=O)c1ccc(F)cc1 | –
18 mL/min/kg | – | 16 mL/min/kg | 3.3 | 132 µM (≈ 71.5 µg/mL) | C[C@H]1[C@H](F)C[C@@H](C(=O)NCc2cc(-c3cnc(C(F)(F)F)nc3)ccn2)N1S(=O)(=O)c1ccc(F)cc1 | –
10 mL/min/kg | 1200 nM | 5 mL/min/kg | 2.4 | – | O=C(NCc1cc(-c2ccc(C(F)(F)F)nc2)ncn1)[C@@H]1C[C@@H](F)CN1S(=O)(=O)c1ccc(F)cc1 | –
47 mL/min/kg | 13 nM | 19 mL/min/kg | 2.9 | – | C[C@H]1CC[C@@H](C(=O)NCc2cc(-c3ccc(C(F)(F)F)nc3)ncn2)N1S(=O)(=O)c1ccc(F)cc1 | –
22 mL/min/kg | 5 nM | 10 mL/min/kg | 3.8 | < 1 µM | C[C@H]1[C@H](F)C[C@@H](C(=O)NCc2cc(-c3cnc(C(F)(F)F)nc3)nc(C3CC3)n2)N1S(=O)(=O)c1ccc(F)cc1 | –
40 mL/min/kg | 4400 nM | 7 mL/min/kg | 1.8 | – | O=C(NCc1cc(-c2ccc(C(F)(F)F)nc2)ncn1)[C@@H]1C[C@H](F)CN1S(=O)(=O)c1ccc(F)cc1 | –
25 mL/min/kg | 96 nM | 17 mL/min/kg | 2.3 | 123 µM (≈ 69.7 µg/mL) | C[C@H]1[C@H](F)C[C@@H](C(=O)NCc2cc(-c3cnc(C(F)(F)F)nc3)c(C#N)cn2)N1S(=O)(=O)c1ccc(F)cc1 | –
